Results taken from ChEMBL document CHEMBL1133270, “Cinnamaldehydes inhibit cyclin dependent kinase 4/cyclin D1” (Bioorg Med Chem Lett, 2000).

Legend:
Format in all cases: protein-complex assay
[1] = target: Cyclin-dependent kinase 4/cyclin D1 (Homo sapiens) (UniProt P11802+P24385); test: Inhibitory activity against Cyclin D1-cyclin-dependent kinase 4; parameters: concentration or dose not given beside the values; conditions: concentration not given here
Procedure, shortened: (§1)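 GST-cyclin D1-CDK4 from baculovirus-infected Sf21 cells, purified by glutathione chromatography, used at 200 nM. The substrate was a GST-RB fusion (RB residues 792–928), with ATP plus [γ-³³P]ATP. Compounds were added and the reaction ran 30 min at 30 °C, then was stopped with ice-cold 30% TCA. Products were captured on PVDF filter plates and ³³P-RB counted by scintillation. Inhibition is expressed relative to an inhibitor-free control.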

[2] = target: Cyclin-dependent kinase 1/cyclin B (Homo sapiens, UniProt P06493); test: Inhibition of Cyclin B-cyclin-dependent kinase 1
Procedure, shortened: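 Cyclin B-CDK1 purified from starfish oocytes; histone H1 as substrate; kinase reaction run for 10 min at 30 °C. Read-out is histone H1 phosphorylation, expressed as a percentage of the control reaction run without inhibitor.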

[3] = target: T1, Cyclin-dependent kinase 4/cyclin D1 (Homo sapiens, UniProt P11802); test: Inhibition of Cyclin D1-cyclin-dependent kinase 4; procedure, shortened: as §1
T1 sequence (P11802 whole entry): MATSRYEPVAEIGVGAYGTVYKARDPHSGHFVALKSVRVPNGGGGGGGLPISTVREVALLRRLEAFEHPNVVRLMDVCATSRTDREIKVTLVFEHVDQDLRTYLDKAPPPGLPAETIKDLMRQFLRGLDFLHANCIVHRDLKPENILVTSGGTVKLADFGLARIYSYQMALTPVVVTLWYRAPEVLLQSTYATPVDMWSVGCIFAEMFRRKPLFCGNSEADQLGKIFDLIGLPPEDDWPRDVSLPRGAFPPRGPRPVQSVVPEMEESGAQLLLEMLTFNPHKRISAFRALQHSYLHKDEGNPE
T1 sequence (P24385 whole entry, further chain): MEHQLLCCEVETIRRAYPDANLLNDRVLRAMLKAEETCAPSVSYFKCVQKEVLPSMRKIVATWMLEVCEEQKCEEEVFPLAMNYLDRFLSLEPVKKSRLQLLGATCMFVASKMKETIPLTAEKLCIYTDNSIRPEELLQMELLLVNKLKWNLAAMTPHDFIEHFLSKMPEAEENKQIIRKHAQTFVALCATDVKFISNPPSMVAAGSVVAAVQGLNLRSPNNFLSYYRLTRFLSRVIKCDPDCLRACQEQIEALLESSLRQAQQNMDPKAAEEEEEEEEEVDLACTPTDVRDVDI

[4] = target: T1, Cyclin-dependent kinase 4/cyclin D1; test: Inhibition of Cyclin D1-Cyclin dependent kinase 4; procedure, shortened: as §1

| SMILES | inhibition [1] | further results |
| --- | --- | --- |
| COc1ccc(/C=C/C=O)cc1OCc1ccc(Br)cc1 | 58% | – |
| O=C/C=C/c1cccc(OCc2cccc3ccccc23)c1 | 85% | – |
| O=C/C=C/c1cccc(OCc2ccc(Br)cc2)c1 | 88% | – |
| COc1ccc(COc2ccccc2/C=C/C=O)cc1 | 59% | – |
| Cc1ccccc1COc1cccc(/C=C/C=O)c1 | 73% | IC50 [2]: 60 µM; IC50 [3]: 15 µM |
| CC(Oc1cccc(/C=C/C=O)c1)c1ccccc1 (stereo unspecified) | 77% | – |
| COc1ccccc1COc1cccc(/C=C/C=O)c1 | 65% | – |
| O=C/C=C/c1cccc(OCc2ccc3c(c2)C(=O)c2ccccc2C3=O)c1 | 34% | – |
| COc1ccccc1COc1ccccc1/C=C/C=O | 43% | – |
| O=C/C=C/c1ccccc1OCCc1ccccc1 | 72% | – |
| O=C/C=C/c1cccc(OCCc2ccccc2)c1 | 80% | – |
| Cc1ccccc1COc1ccccc1/C=C/C=O | 70% | IC50 [2]: 200 µM; IC50 [3]: 18 µM |
| COc1ccc(COc2cccc(/C=C/C=O)c2)cc1 | 82% | – |
| COc1ccc2c(COc3cccc(/C=C/C=O)c3)cc(=O)oc2c1 | 53% | – |
| O=C/C=C/c1ccccc1OCc1cccc2ccccc12 | 38% | – |
| O=C/C=C/c1cccnc1 | 54% | – |
| COc1ccccc1C(=O)Oc1ccccc1/C=C/C=O | 23% | – |
| O=C/C=C/c1cccc(OCc2ccccc2)c1 | 94% | IC50 [2]: 50 µM; IC50 [3]: 7.5 µM |
| Cc1ccc(COc2cccc(/C=C/C=O)c2)cc1 | 84% | – |
| O=C/C=C/c1ccccc1OCc1ccccc1 | 85% | IC50 [2]: 50 µM; IC50 [3]: 11 µM |
| N#Cc1ccccc1COc1ccccc1/C=C/C=O | 22% | – |
| N#Cc1ccccc1COc1cccc(/C=C/C=O)c1 | 45% | – |

Further lines, with some results ahead:

| inhibition [1] | SMILES | further results |
| --- | --- | --- |
| < 10% | O=C(O)/C=C/c1ccccc1O | – |
| 51% | O=C/C=C/c1ccccc1Cl | – |
| 25% | O=C/C=C/c1ccccc1OC(=O)c1ccc(F)cc1 | – |
| 68% | Cc1ccc(COc2ccccc2/C=C/C=O)cc1 | – |
| 50% | Cc1ccc(C(=O)Oc2ccccc2/C=C/C=O)cc1 | – |
| 50% | O=C/C=C/c1ccccc1O [2-HYDROXYCINNAMALDEHYDE] | IC50 [2]: 130 µM; IC50 [3]: 35 µM |
| 30% | O=C/C=C/c1ccccc1[N+](=O)[O-] | – |
| 40% | COc1ccc(/C=C/C=O)cc1O | – |
| 40% | O=C/C=C/c1cccc(O)c1 | IC50 [4]: 45 µM; IC50 [2]: 30 µM |
| 71% | O=C/C=C/c1ccccc1OCc1ccc(Br)cc1 | – |
| 52% | O=C/C=C/c1ccccc1OC(=O)c1ccccc1 | – |
| 63% | CC(Oc1ccccc1/C=C/C=O)c1ccccc1 (stereo unspecified) | – |
